Screens as filed in PubChem BioAssay.
Most compounds without a hit are left out; they make up all but 2.6% or so of the library.
SENP8 block-1: SENP8 protease inhibition. Q96LD8. purified SENP8, Z-RLRGG-aminoluciferin cleavage, luminescence. inhibition, % at 10 µM. 330,000 tested, 1.2% active. AID 2540; in the data active means inhibition above about 50%
SENP1 inh: inhibitors of human SENP1 SUMO protease catalytic domain; inhibition, % at 10 µM; Q9P0U3; 360,000 tested, 0.21% active; recombinant SENP1 catalytic domain, CyPet-SUMO1-YPet FRET cleavage;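 active means inhibition at least 30% at 10 µM, raw YFP signal under a set limit, fluorescence ratio 0.5 to 1.5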;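 further: 0% = enzyme with DMSO and 100% = no enzyme wells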
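Assay system: hSENP1 catalytic domain, recombinant. Amount: SENP1 enzyme, 20 pM final. Schedule: 50 min reaction, RT, dark. Technique: FRET, CFP and YFP emission. Control set: no-enzyme wells low, DMSO-plus-enzyme wells high control.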
SENP7 inh: SENP7 protease inhibition; Q9BQF6; recombinant SENP7, Z-RLRGG-aminoluciferin luminescence, 40 min; inhibition, % at 5 µM; 330,000 tested, 1.5% active; AID 434973;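 active means inhibition above about 50% at the single test dose, limit read from the data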;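 further: plate controls were DMSO with enzyme for no effect and no enzyme buffer wells for full effect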
Target sequence (Q9BQF6 706-1050 limits assumed): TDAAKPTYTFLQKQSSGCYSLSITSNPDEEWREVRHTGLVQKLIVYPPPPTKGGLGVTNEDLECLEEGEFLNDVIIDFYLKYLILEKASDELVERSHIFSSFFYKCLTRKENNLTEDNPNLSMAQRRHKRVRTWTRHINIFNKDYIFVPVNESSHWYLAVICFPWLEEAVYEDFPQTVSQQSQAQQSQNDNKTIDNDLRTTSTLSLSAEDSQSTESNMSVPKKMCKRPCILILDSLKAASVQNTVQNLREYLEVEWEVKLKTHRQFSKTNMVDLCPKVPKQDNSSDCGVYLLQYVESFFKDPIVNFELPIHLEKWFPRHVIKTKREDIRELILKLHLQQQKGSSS
SENP6 block: inhibitors of human SENP6 protease | 330,000 tested, 1.8% active | inhibition, % at 10 µM | Q9GZR1 | Recombinant SENP6 catalytic domain, aminoluciferin luminescence;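 active means inhibition above about 50% at the single tested dose, limit read from the data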;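 further: plate controls were DMSO wells with enzyme for no effect and DMSO wells lacking enzyme for full effect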
Platelet DG rel: platelet dense granule release activity; inhibition, %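 (compounds screened at 7.5 µM in platelet-rich plasma)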; 300,000 tested, 0.22% active; AID 1663; human platelet-rich plasma, SFLLRN dense granule ATP release, luminescence;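 active means mean replicate score, as percent of positive control, at or above 50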
SENP8 block-2: blocks human SENP8 cleavage of Nedd8 substrate. inhibition, % at 20 µM. 360,000 tested, 0.64% active. recombinant SENP8, Nedd8 substrate fluorescence. Q96LD8; in the data active means inhibition mostly above about 40%, no sharp cut-off; inactive means mostly below about 27%
SENP8 confirm: human SENP8 inhibition, confirmed. shares compounds with SENP7 inh. Recombinant SENP8, Z-RLRGG-aminoluciferin luminescence, 60 min. inhibition, % at 12.5 µM. 6,200 tested, 40% active. AID 488912;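 active means mean inhibition across replicates above about 50%, limit read from the data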
SENP6 conf: human SENP6 inhibition, confirmed | shares compounds with SENP7 inh | recombinant SENP6, Z-RLRGG-aminoluciferin luminescence | inhibition, % at 12.5 µM | 6,200 tested, 58% active | AID 488915
SENP7 conf: confirmation of human SENP7 protease inhibitors; 6,200 tested, 69% active; inhibition, % at 12.5 µM; AID 488917; recombinant SENP7, Z-RLRGG-aminoluciferin luminescence, 40 min; shares compounds with SENP7 inh
Casp3 select: caspase-3 inhibition (SENP selectivity assay). shares compounds with SENP7 inh. purified caspase-3, Z-DEVD-aminoluciferin luminescence, 60 min. inhibition, % at 12.5 µM. 6,200 tested, 60% active. AID 488918;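 active means mean inhibition above about 50%, limit read from the data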;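 further: plate controls were enzyme with DMSO for no effect and wells without caspase-3 for full effect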
Target sequence (P42574 28-227 limits assumed): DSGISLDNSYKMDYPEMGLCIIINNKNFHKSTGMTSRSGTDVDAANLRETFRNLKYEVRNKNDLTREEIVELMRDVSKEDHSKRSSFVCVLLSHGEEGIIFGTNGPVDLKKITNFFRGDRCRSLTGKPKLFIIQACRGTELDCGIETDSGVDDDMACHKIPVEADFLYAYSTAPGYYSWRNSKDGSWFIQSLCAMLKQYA
Luc interf: luminescence interference (SENP counter-screen); shares compounds with SENP7 inh; Pre-incubated SENP8/Z-RLRGG-aminoluciferin, luciferase luminescence interference; inhibition, % at 12.5 µM; 6,200 tested, 39% active; AID 488919;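 active means mean inhibition above about 50% when retested at one dose, limit read from the data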;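 further: plate controls were DMSO wells with completed reaction for no effect and substrate without enzyme for full effect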
Starred values were filed as active, the others as inactive; i = inactive; · = no result shown.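 How the source made its calls, unless noted: active means mean inhibition above about 50% in the one-dose retest (limit read from the data); inactive means the rest.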

SMILES	SENP8 block-1	SENP1 inh	SENP7 inh	SENP6 block	Platelet DG rel	SENP8 block-2	SENP8 confirm	SENP6 conf	SENP7 conf	Casp3 select	Luc interf
O=c1[nH]c(Nc2ccccc2)cc2cc(Br)ccc12	97*	-113	94*	96*	-4	-174	96*	98*	96*	95*	18
O=C(O)c1ccc(OS(=O)(=O)c2ccc(Cl)s2)c(Cl)c1	45	1	6	56*	·	14	34	33	61*	54*	60*
COc1ccc(/C=C2/CCc3ccccc3C2=O)cc1OC	-2	-14	40	59*	-4	-12	65*	63*	60*	28	43
O=c1[nH]c(SCc2ccc(F)cc2)nc2c1cnn2-c1ccc(F)cc1	0	3	5	6	13	25	·	·	·	·	·
O=C(c1cc2c(s1)CCCC2)N1CCN(Cc2ccc3c(c2)OCO3)CC1	-2	1	3	6	2	34	·	·	·	·	·
COc1ccc2[nH]c3c(c2c1)CCn1c-3nc2ccccc2c1=O	-8	-20	80*	26	·	i	7	10	23	18	4
CCc1ccc(NC2=CC(=O)CC(c3ccco3)C2)cc1 (centres undefined)	6	-17	1	-5	4	-9	·	·	·	·	·
Nc1ccc2nc(-c3cccnc3)[nH]c2c1	0	-2	9	18	2	-161	·	·	·	·	·
COCCCNc1c2c(nc3nnnn13)CCCC2	10	-1	1	21	2	24	·	·	·	·	·
COC(=O)c1cn(C(=O)c2ccc(C)cc2C)c2ccccc12	6	1	14	10	-4	18	·	·	·	·	·
Cc1cc(C(=O)COC(=O)c2cccn2C)c(C)n1Cc1ccco1	64*	-1	67*	67*	2	4	81*	80*	94*	68*	-3
Cc1nn(CC(=O)N2CCC(C)CC2)c(=O)c2cccn12	5	2	3	-2	5	11	·	·	·	·	·
O=C(NC(=S)Nc1ccccc1C(=O)O)c1ccc2ccccc2c1	-5	1	1	67*	-10	-104	14	8	7	18	21
O=C(O)c1cnc2ccccc2n1	0	1	-7	3	-4	9	·	·	·	·	·
OCCCCNc1cccc2ccccc12	45	-7	-6	63*	10	-309	2	20	3	-1	-4
CCCCCC(=O)NNC(=O)Nc1ccccc1	0	4	-4	-6	-1	12	·	·	·	·	·
CCOC(=O)Cc1c(C)nc2cc(-c3ccc(C(C)(C)C)cc3)[nH]n2c1=O	-4	-2	7	3	19	-51	·	·	·	·	·
Nc1nc(-c2cc3ccccc3o2)cs1	39	0	39	71*	17	7	52*	53*	81*	56*	12
Cc1c(C(=O)Nc2ccc(N3CCOCC3)cc2)oc2ccccc12	32	0	67*	70*	1	13	12	59*	62*	54*	11
c1ccc(-c2noc(-c3ccc4c(c3)OCO4)n2)nc1	98*	-1	-1	98*	95*	-26	-26	97*	103*	98*	5
COc1ccc(NC(C)C(=O)N/N=C/c2ccccc2OCc2cccc(Br)c2)cc1 (centres undefined)	2	1	93*	5	2	20	-13	-6	-9	7	-2
O=C(NCCC(=O)N(CCc1ccccc1)Cc1ccccc1)c1ccccc1Cl	5	0	4	-5	-3	-7	·	·	·	·	·
CCOC(=O)CN1C=C(c2ccc3ccccc3n2)C(C[N+](=O)[O-])c2ccccc21 (centres undefined)	-2	-24	5	-14	-1	-470	·	·	·	·	·
Cc1cc(C)c2c(N)c(-c3nc4ccccc4[nH]3)sc2n1	-4	6	1	-8	-1	-485	·	·	·	·	·
CN(C)c1ccc(C=Nc2ccccc2)cc1	-6	-1	-3	-11	4	0	·	·	·	·	·
SMILES	SENP8 block-1	SENP1 inh	SENP7 inh	SENP6 block	Platelet DG rel	SENP8 block-2	SENP8 confirm	SENP6 conf	SENP7 conf	Casp3 select	Luc interf
CC(=O)c1sc(NC(=O)c2ccccc2F)nc1C	83*	4	87*	83*	5	3	86*	84*	97*	93*	85*
CCOC(=O)COc1cc(N)c(Cl)cc1Cl	80*	0	0	-39	-2	-14	2	-1	-4	-1	-6
Nc1nn2cc(-c3ccccc3)nc2c2ccccc12	56*	3	69*	33	18	-403	78*	76*	91*	73*	74*
Cc1ccc2c(Cl)c(C(=O)N/N=C/c3cccn3C)sc2c1	29	-26	84*	39	3	-5	10	8	-5	11	1
COc1ccc2nc(-c3ccccn3)[nH]c2c1	59*	-2	82*	77*	24	-412	78*	73*	93*	89*	73*
Cc1ccc2nc(-c3cccnc3SCC(=O)N3c4ccccc4CC3C)[nH]c2c1 (centres undefined)	33	0	-2	55*	-1	-165	29	23	70*	36	-2
C/C=C/c1ccc(OCCCCn2cncn2)c(OC)c1	7	2	-1	-6	·	2	·	·	·	·	·
COc1cccc(/C=C/c2ccc3cccc(O)c3n2)c1OC	42	2	36	58*	9	-57	52*	40	89*	52*	30
CCOC(=O)C1=C(COC(=O)c2sccc2C)NC(=O)NC1C (centres undefined)	-7	0	3	-11	·	13	·	·	·	·	·
O=C(Nc1ccccc1C(F)(F)F)c1cc2ccccc2o1	66*	0	68*	73*	-2	17	60*	71*	92*	74*	67*
CCNC(=S)Nc1sc2c(c1C#N)CCC(C)C2 (centres undefined)	-4	1	4	-2	-5	6	·	·	·	·	·
